# Reference: ChEMBL document CHEMBL1144120, “In vitro evaluation of antifungal properties of phenylpropanoids and related compounds acting against dermatophytes” (1999)
# Activity calls are given as the source filed them. No cut-off for these calls is given here.
# Columns and labels:
# Saccharomyces cerevisiae = assay: Antifungal activity against Saccharomyces cerevisiae ATCC 9763 by agar dilution method; type: functional, organism-based
# Procedure, shortened: (§1)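 Sabouraud chloramphenicol agar dilution in 96-well plates. Strains were grown on Sabouraud chloramphenicol agar slants for 48 h at 30 °C and suspended in sterile distilled water, adjusted to 10^6 viable cells/mL. DMSO stocks were serially two-fold diluted into the agar to give 0.10–50 µg/mL, with DMSO ≤2% final. 5 µL inoculum per well; incubated 24, 48 or 72 h at 30 °C per control growth; MIC recorded.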
# Epidermophyton floccosum [1] = assay: Antifungal activity against Epidermophyton floccosum C 114 by agar dilution method; type: functional
# Procedure, shortened: (§2)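 Dermatophytes were tested by agar dilution on Sabouraud chloramphenicol agar in 96-well plates. DMSO stock solutions were serially two-fold diluted into the medium to give final concentrations of 0.10–50 µg/mL, with DMSO not exceeding 2%. Each well received 5 µL of spore suspension.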
# Nannizzia gypsea [2] = assay: Antifungal activity against Microsporum gypseum C 115 up to 50 ug/mL by agar dilution method; type: functional, organism-based; procedure, shortened: as §2
# Trichophyton rubrum [3] = assay: Antifungal activity against Trichophyton rubrum C 113 by agar dilution method; type: functional; procedure, shortened: as §2
# Microsporum canis [4] = assay: Antifungal activity against Microsporum canis C 112 up to 50 ug/mL by agar dilution method; type: functional, organism-based; procedure, shortened: as §2
# [5] = tested on: Trichophyton mentagrophytes; assay: Antifungal activity against Trichophyton mentagrophytes ATCC by agar dilution method; type: functional; procedure, shortened: as §2
# Cryptococcus neoformans = assay: Antifungal activity against Cryptococcus neoformans ATCC 32264 by agar dilution method; type: functional, organism-based; procedure, shortened: as §1
# Aspergillus niger = assay: Antifungal activity against Aspergillus niger ATCC 9029 by agar dilution method; type: functional, organism-based; procedure, shortened: as §1
# Epidermophyton floccosum [6] = assay: Antifungal activity against Epidermophyton floccosum C 114 up to 50 ug/mL by agar dilution method; type: functional, organism-based; procedure, shortened: as §2
# [7] = tested on: Trichophyton mentagrophytes; assay: Antifungal activity against Trichophyton mentagrophytes ATCC 9972 up to 50 ug/mL by agar dilution method; type: functional, organism-based; procedure, shortened: as §2
# Trichophyton rubrum [8] = assay: Antifungal activity against Trichophyton rubrum C 113 up to 50 ug/mL by agar dilution method; type: functional, organism-based; procedure, shortened: as §2
# Candida albicans = assay: Antifungal activity against Candida albicans ATCC 10231 by agar dilution method; type: functional, organism-based; procedure, shortened: as §1
# Aspergillus fumigatus = assay: Antifungal activity against Aspergillus fumigatus ATCC 26934 by agar dilution method; type: functional, organism-based; procedure, shortened: as §1
# Aspergillus flavus = assay: Antifungal activity against Aspergillus flavus ATCC 9170 by agar dilution method; type: functional, organism-based; procedure, shortened: as §1
# Nannizzia gypsea [9] = assay: Antifungal activity against Microsporum gypseum C 115 by agar dilution method; type: functional; procedure, shortened: as §2
# Microsporum canis [10] = assay: Antifungal activity against Microsporum canis C 112 by agar dilution method; type: functional; procedure, shortened: as §2
SMILES,MIC (Epidermophyton floccosum [1]),MIC (Trichophyton rubrum [3]),MIC [5],MIC (Nannizzia gypsea [9]),MIC (Microsporum canis [10]),Activity (Saccharomyces cerevisiae),Activity (Nannizzia gypsea [2]),Activity (Microsporum canis [4]),Activity (Cryptococcus neoformans),Activity (Aspergillus niger),Activity (Epidermophyton floccosum [6]),Activity [7],Activity (Trichophyton rubrum [8]),Activity (Candida albicans),Activity (Aspergillus fumigatus),Activity (Aspergillus flavus)
COc1ccc(C(=O)C(C)C)cc1OC,50 µg/mL,50 µg/mL,> 50 µg/mL,> 50 µg/mL,> 50 µg/mL,inactive,inactive,inactive,inactive,inactive,inactive,inactive,inactive,inactive,inactive,inactive
CCC(=O)c1ccc(OC)c(OC)c1,50 µg/mL,> 50 µg/mL,> 50 µg/mL,> 50 µg/mL,> 50 µg/mL,inactive,inactive,inactive,inactive,inactive,inactive,inactive,inactive,inactive,inactive,inactive
CC(Cl)C(=O)c1ccccc1 (stereo not drawn),15 µg/mL,12.5 µg/mL,10 µg/mL,20 µg/mL,6.25 µg/mL,inactive,inactive,inactive,inactive,inactive,inactive,inactive,inactive,inactive,inactive,inactive

# More lines, main results first:
MIC (Epidermophyton floccosum [1]),MIC (Trichophyton rubrum [3]),MIC [5],MIC (Nannizzia gypsea [9]),MIC (Microsporum canis [10]),SMILES,Activity (Saccharomyces cerevisiae),Activity (Nannizzia gypsea [2]),Activity (Microsporum canis [4]),Activity (Cryptococcus neoformans),Activity (Aspergillus niger),Activity (Epidermophyton floccosum [6]),Activity [7],Activity (Trichophyton rubrum [8]),Activity (Candida albicans),Activity (Aspergillus fumigatus),Activity (Aspergillus flavus)
> 50 µg/mL,> 50 µg/mL,> 50 µg/mL,> 50 µg/mL,> 50 µg/mL,C=CCc1ccc(OC)c(OC)c1 [METHYLEUGENOL],inactive,inactive,inactive,inactive,inactive,inactive,inactive,inactive,inactive,inactive,inactive
40 µg/mL,> 50 µg/mL,25 µg/mL,25 µg/mL,40 µg/mL,CC(C)C(=O)c1ccc2ccccc2c1,inactive,inactive,inactive,inactive,inactive,inactive,inactive,inactive,inactive,inactive,inactive
50 µg/mL,> 50 µg/mL,> 50 µg/mL,> 50 µg/mL,> 50 µg/mL,CC(C)(C)C(=O)c1ccccc1,inactive,inactive,inactive,inactive,inactive,inactive,inactive,inactive,inactive,inactive,inactive
> 50 µg/mL,> 50 µg/mL,> 50 µg/mL,> 50 µg/mL,> 50 µg/mL,COc1ccc(C(O)C(C)C)cc1OC (stereo not drawn),inactive,inactive,inactive,inactive,inactive,inactive,inactive,inactive,inactive,inactive,inactive
50 µg/mL,> 50 µg/mL,> 50 µg/mL,> 50 µg/mL,50 µg/mL,CCC(O)c1cc(OC)c(OC)c(OC)c1 (stereo not drawn),inactive,inactive,inactive,inactive,inactive,inactive,inactive,inactive,inactive,inactive,inactive
